# Laboratory results published in ChEMBL document CHEMBL3588747, “Virtual High-Throughput Screening To Identify Novel Activin Antagonists” (J Med Chem, 2015).
# The source made the active and inactive calls. The calls are words filed in the database; no cut-off is given here.
# Test system: not listed separately
# Assay: Solubility of the compound in cell growth medium up to 200 uM after 24 hrs by upright light microscopy
# Assay type: physicochemical
# Conditions: not given
# In short: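 Compound from 50 mM DMSO stock diluted to 200 µM final in DMEM-F12 with 5% FBS, 1% penicillin/streptomycin, […] D-glucose, held 24 h; precipitate checked visually under upright light microscope.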
row,SMILES,solubility
1,CCCn1ncc(CN2CCN(CCCc3ccccc3)[C@@H](CCO)C2)c1C,soluble
2,O=C(N[C@H](Cc1ccc2c(c1)OCO2)C(=O)N[C@@H](Cc1c[nH]c2ccccc12)C(=O)O)c1ccccc1,soluble
3,CC(C)(O)C#Cc1ccc(CN2CCC[C@@H](CCC(=O)N3CCOCC3)C2)s1,soluble
4,COc1cccc(CO[C@H]2CN(CCc3ccccc3)C(=O)CN(C(=O)[C@@H]3CNC(=O)C3)C2)c1,soluble
5,Cn1cc(CN2C[C@H](OCc3cccnc3)CN(Cc3ccc(C#CC(C)(C)O)cc3)CC2=O)cn1,soluble
6,O=C1CC[C@](CCC(=O)N2CCC([C@@H](O)c3cccnc3)CC2)(Cc2cccc3ccccc23)N1,soluble

# Test system: not listed separately
# Assay: Cytotoxicity against mouse LbetaT2 cells assessed as reduction in cell viability at 100 uM after 24 hrs by MTT assay
# Assay type: functional
# Conditions: not given
# In short: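 LβT2 gonadotrope cells seeded 5 × 10^4/well, grown 24 h in DMEM-F12 with 5% FBS and […] D-glucose, then exposed to compound at 10 or 100 µM in growth medium for 24 h. MTT added for a further 2–3 h; absorbance at 490 nm as viability.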
row,SMILES,inhibition at 100 µM [%]
1,CCCn1ncc(CN2CCN(CCCc3ccccc3)[C@@H](CCO)C2)c1C,< 20
2,O=C(N[C@H](Cc1ccc2c(c1)OCO2)C(=O)N[C@@H](Cc1c[nH]c2ccccc12)C(=O)O)c1ccccc1,< 20
3,CC(C)(O)C#Cc1ccc(CN2CCC[C@@H](CCC(=O)N3CCOCC3)C2)s1,< 20
4,COc1cccc(CO[C@H]2CN(CCc3ccccc3)C(=O)CN(C(=O)[C@@H]3CNC(=O)C3)C2)c1,< 20
5,Cn1cc(CN2C[C@H](OCc3cccnc3)CN(Cc3ccc(C#CC(C)(C)O)cc3)CC2=O)cn1,< 20
6,O=C1CC[C@](CCC(=O)N2CCC([C@@H](O)c3cccnc3)CC2)(Cc2cccc3ccccc23)N1,< 20

# Molecular target: T1, Inhibin beta A chain (Mus musculus, UniProt Q04998)
# T1 sequence (Q04998 whole entry): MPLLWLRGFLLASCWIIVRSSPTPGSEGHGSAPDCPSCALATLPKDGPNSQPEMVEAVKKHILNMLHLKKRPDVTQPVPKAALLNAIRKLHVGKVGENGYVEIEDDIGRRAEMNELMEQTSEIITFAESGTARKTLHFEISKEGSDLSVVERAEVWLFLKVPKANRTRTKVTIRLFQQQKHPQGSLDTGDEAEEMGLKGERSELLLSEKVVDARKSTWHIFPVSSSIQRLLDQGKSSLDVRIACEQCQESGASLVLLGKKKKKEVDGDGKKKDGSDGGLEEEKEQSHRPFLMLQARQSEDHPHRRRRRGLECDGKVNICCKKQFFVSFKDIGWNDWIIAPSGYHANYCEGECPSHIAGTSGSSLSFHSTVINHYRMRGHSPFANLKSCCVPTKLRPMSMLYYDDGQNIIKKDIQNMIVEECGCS
# Assay: Antagonist activity at activin A in mouse LbetaT2 cells transfected with -338 promoter region of FSHbeta gene conjugated to luciferase reporter assessed as inhibition of FSHbeta promoter activation by luciferase assay
# Assay type: cell-based
# Conditions: not given
# In short: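 −338FSHβ-Luc stably transfected LβT2 cells, 5 × 10^4 cells/well, plated 24 h, then given activin A (0.2 nM) with compound at 0.4–100 µM (in DMSO) or Fst288 0.05–4 nM as control, 6 h at 37 °C in serum-free, phenol red-free DMEM-F12. Cells lysed, luciferase activity read; IC50 from sigmoidal variable-slope fit; means ± SD.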
row,SMILES,IC50 [µM]
1,CCCn1ncc(CN2CCN(CCCc3ccccc3)[C@@H](CCO)C2)c1C,> 100
2,O=C(N[C@H](Cc1ccc2c(c1)OCO2)C(=O)N[C@@H](Cc1c[nH]c2ccccc12)C(=O)O)c1ccccc1,> 100
3,COc1cccc(CO[C@H]2CN(CCc3ccccc3)C(=O)CN(C(=O)[C@@H]3CNC(=O)C3)C2)c1,> 100
4,O=C1CC[C@](CCC(=O)N2CCC([C@@H](O)c3cccnc3)CC2)(Cc2cccc3ccccc23)N1,23.6

# Molecules with a lower IC50, results first:
row,IC50 [µM],SMILES
1,4.42,CC(C)(O)C#Cc1ccc(CN2CCC[C@@H](CCC(=O)N3CCOCC3)C2)s1
2,4.25,Cn1cc(CN2C[C@H](OCc3cccnc3)CN(Cc3ccc(C#CC(C)(C)O)cc3)CC2=O)cn1

# Test system: HepG2
# Assay: […] in human HepG2 cells assessed as cell viability after 96 hrs by MTT assay
# Assay type: functional, cell-based
# Conditions: HepG2, 96 h
# In short: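 HepG2 cells (5 × 10^4/well) treated with 1 nM activin A alone (DMSO solvent control) or with compound 1.6–200 µM or Fst288 0.5–8 nM, 96 h at 37 °C in DMEM with 0.2% FBS, pyruvate, glutamine. MTT added 0.5–1 h for viability as reversal of activin-induced apoptosis; IC50 from sigmoidal variable-slope fit; means ± SD.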
row,IC50 [µM],SMILES
1,23.2,CC(C)(O)C#Cc1ccc(CN2CCC[C@@H](CCC(=O)N3CCOCC3)C2)s1
2,43.9,Cn1cc(CN2C[C@H](OCc3cccnc3)CN(Cc3ccc(C#CC(C)(C)O)cc3)CC2=O)cn1
3,> 200,O=C1CC[C@](CCC(=O)N2CCC([C@@H](O)c3cccnc3)CC2)(Cc2cccc3ccccc23)N1

# Molecular target: T2, Inhibin beta A chain (Mus musculus) (UniProt Q04998)
# T2 sequence (whole entry): T1 sequence (Q04998 whole entry)
# Assay: Inhibition of activin A stimulated 4 day old CD1 mouse ovarian cell proliferation at 200 uM for 4 days by BrdU assay
# Conditions: not given
# In short: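 Ovaries from 4-day-old CD1 mice cultured on membrane inserts in DMEM/F12 with 0.03% BSA with 1 nM activin A plus compound at 200 µM (DMSO control; Fst288 4 nM or inhibin A 8 nM references) for 4 days, then 10 µM BrdU for 24 h. Genomic DNA (150 ng) denatured, dot-blotted, probed with anti-BrdU, ECL, densitometry; three independent experiments; ANOVA/Tukey.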
row,inhibition,SMILES
1,Active,CC(C)(O)C#Cc1ccc(CN2CCC[C@@H](CCC(=O)N3CCOCC3)C2)s1
